Results on 13 molecules are retold here after ChEMBL document CHEMBL1149660, “Identification and characterization of novel sodium/potassium-ATPase inhibitors by virtual screening of a compound database” (Bioorg Med Chem, 2007).

Activity calls are given as the source filed them. No cut-off for these calls is given here.

Assay [1] is filed under the species Sus scrofa. The assay can be described thus: (§1) Inhibition of Na/K-ATPase in porcine cerebral cortex. The format is tissue-based. Put shortly:
(§2)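 Coupled pyruvate kinase/lactate dehydrogenase assay using lyophilized porcine cerebral cortex Na/K-ATPase. The enzyme was preincubated at 37 °C for at least 30 min (or overnight at room temperature first, in some cases) with 10–14 inhibitor concentrations. Reactions were started with 5 mM ATP. NADH oxidation was followed at 340 nm for 5 min. IC50 came from the inhibition curves; relative potency is the IC50 divided by ouabain's IC50.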

A short description of assay [2]: as §1. The format is tissue-based, Sus scrofa. In a few lines: as §2
The species entered for assay [3] is Sus scrofa. The assay is described as follows: Inhibition of Na/K-ATPase in porcine cerebral cortex relative to ouabain. The format is tissue-based. In a few lines:
as §2

For the molecule `C[C@@H]1C[C@@H]2O[C@]3(C[C@@]4(C)[C@@H]5[C@@H](O)C[C@H]6C(C)(C)[C@@H](O[C@H]7OC[C@H](O)[C@@H](O)[C@@H]7O)CC[C@@]67C[C@@]57CC[C@]4(C)[C@@H]13)O[C@@H]2C(C)(C)O`, the outcome in assay [1] was inactive. On to `C[C@]12CC[C@H]3[C@@H](CC[C@]4(O)C[C@@H](O)CC[C@]34/C=N/Nc3ccccc3)[C@@]1(O)CC[C@@H]2C1=CC(=O)OC1`, for which, in assay [2], half-maximal inhibition (IC50) required 4230 nM. The molecule also registered an Activity in assay [3] of 7.89. For the molecule `C[C@H]1CCC([C@@H](C)[C@H]2CC[C@@H]3[C@@H]2CC[C@H]2[C@H]3CC(=O)[C@H]3C[C@@H](O)CC[C@@]32C)=NC1`, the IC50 – broadly, the midpoint of a concentration-inhibition curve – in assay [2] came to 143000 nM. Moreover, in assay [3], the Activity turned out to be 305. Turning to `C[C@H]1O[C@@H](O[C@H]2CC[C@]3(C=O)[C@H]4CC[C@]5(C)[C@@H](C6=CC(=O)OC6)CC[C@]5(O)[C@@H]4CC[C@]3(O)C2)C[C@H]2OC(C)(C)O[C@@H]12`, the IC50 in assay [2] was found to be 14.6 nM. In assay [3], this molecule had an Activity of 0.031.

`C[C@H]1O[C@@H](O[C@H]2CC[C@]3(C=O)[C@H]4CC[C@]5(C)[C@@H](C6=COC(=O)C6)CC[C@]5(O)[C@@H]4CC[C@]3(O)C2)C[C@@H]2OC3(CCCCC3)O[C@@H]21` returned an IC50 in assay [2] of 409 nM. The molecule also gave an Activity in assay [3] of 0.872.

On to `C[C@]12CC[C@@H](O)C[C@@H]1[C@@H](O)C[C@H]1[C@H]2CC[C@]2(C)[C@@H]([C@@]3(C)CO3)CC[C@]12C`, for which, in assay [1], the result was inactive. As to `C[C@H]1O[C@@H](O[C@H]2CC[C@]3(C=O)[C@H]4CC[C@]5(C)[C@@H](C6=CC(=O)OC6)CC[C@]5(O)[C@@H]4CC[C@]3(O)C2)C[C@H](O)[C@@H]1O[C@@H]1OC[C@@H](O)[C@H](O)[C@H]1O`, in assay [2], 160 nM corresponded to half-maximal inhibition (IC50). The Activity in assay [3] is 0.341. In the same order, the values of `CO[C@H]1[C@H](O)[C@H](O[C@H]2CC[C@@]3(C=O)[C@@H](CC[C@@H]4[C@H]3CC[C@]3(C)[C@@H](c5ccc(=O)oc5)CC[C@]43O)C2)O[C@@H](C)[C@@H]1O` are 55.6 nM and 0.118. The matching figures for `CC1OC(O[C@H]2CC[C@]3(/C=N/CCc4ccc(O)cc4)[C@H]4CC[C@]5(C)[C@@H](C6=CC(=O)OC6)CC[C@]5(O)[C@@H]4CC[C@]3(O)C2)CC(O)C1O` (some centres not stated): 2640 nM and 4.92.

For the molecule `CC(=O)OCC(=O)[C@@]1(OC(C)=O)CC[C@H]2[C@@H]3CC[C@H]4C[C@H](OC(C)=O)CC[C@]4(C)[C@H]3CC[C@@]21C`, the result in assay [1] was inactive.

Take `CC(C)(O)[C@H]1CC[C@@](C)([C@H]2[C@@H](O)C[C@@]3(C)[C@@H]4C[C@H](O)C5C(C)(C)[C@@H](O[C@@H]6O[C@H](CO)[C@@H](O)[C@H](O)[C@H]6O)CC[C@@]56C[C@@]46CC[C@]23C)O1` (some centres not stated): the outcome in assay [1] was inactive. In assay [2], `C[C@]12CC[C@H]3[C@@H](CC[C@]4(O)C[C@@H](O)CC[C@]34/C=N/C34CC5CC(CC(C5)C3)C4)[C@@]1(O)CC[C@@H]2C1=CC(=O)OC1` came in with an IC50 of 313 nM. The Activity in assay [3] came out at 0.668. Take `C[C@]12CC[C@H]3[C@@H](CC[C@]4(O)C[C@@H](OC(=O)c5cccnc5)CC[C@]34C=O)[C@@]1(O)CC[C@@H]2C1=CC(=O)OC1`: the IC50 in assay [2] came to 443 nM. The same molecule came in with an Activity in assay [3] of 0.944.
